In ChEMBL document CHEMBL1142894, “Preparation of 5-aryl-3-alkylthio-l,2,4-triazoles and corresponding sulfones with antiinflammatory-analgesic activity” (Bioorg Med Chem, 2007):
The source made the active and inactive calls. No cut-off for these calls is given here.

How the values were obtained:
[1] = system: Mus musculus; assay: Gastric-ulcerogenic effect in Swiss albino mouse assessed as lesions at 25 mg/kg, po; assay type: functional, organism-based; set-up: dose 25 mg/kg
Summary of the method: (§1)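 Mice killed under deep ether anesthesia 3 h after the writhing test; the oral dose in 0.5% CMC was the one used in that test. Stomachs removed, opened along the great curvature and examined under a dissecting microscope for lesions or bleeding. Reported as ratio of ulceration; n = 6.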

[2] = system: Mus musculus; assay: Inhibition of p-benzoquinone-induced writhing in Swiss albino mouse at 25 mg/kg, po relative to control; assay type: functional
Summary of the method: (§2)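 Mice, n = 6 per group, dosed orally with a suspension in 0.5% sodium CMC. 60 min later, 0.1 ml/10 g of 2.5% […] p-benzoquinone in distilled water given ip. Abdominal writhes counted per animal for 15 min, starting 5 min after injection. Expressed as % change in mean writhing count versus vehicle controls.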

[3] = system: Mus musculus; assay: Inhibition of p-benzoquinone-induced writhing in Swiss albino mouse at 100 mg/kg, po relative to control; assay type: functional; summary of the method: as §2
[4] = system: Mus musculus; assay: Inhibition of carrageenan-induced paw edema in Swiss albino mouse at 50 mg/kg, po after 180 mins relative to control; assay type: functional; settings: 3 h
Summary of the method: (§3)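 Oral dosing in 0.5% CMC; vehicle to controls. Then carrageenan (0.5 mg/25 ll, freshly suspended in 154 mM saline) injected into the right hind paw subplantar tissue; saline into the left paw. Right-left footpad thickness difference measured by dial gauge calliper every 90 min over 6 h. Inhibition % is relative to vehicle control. n = 6; mean ± SEM.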

[5] = system: Mus musculus; assay: Inhibition of carrageenan-induced paw edema in Swiss albino mouse at 25 mg/kg, po after 360 mins relative to control; assay type: functional; settings: 6 h; summary of the method: as §3
[6] = system: Mus musculus; assay: Inhibition of carrageenan-induced paw edema in Swiss albino mouse at 25 mg/kg, po after 90 mins relative to control; assay type: functional; settings: 1.5 h; summary of the method: as §3
[7] = system: Mus musculus; assay: Analgesic activity against p-benzoquinone-induced abdominal constriction in Swiss albino mouse assessed as number of writhings at 100 mg/kg, po; assay type: functional, Abdomen
Summary of the method: (§4)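 Test samples given orally in 0.5% CMC; vehicle to controls. 60 min later, 2.5% (v/v) p-benzoquinone in distilled water, 0.1 ml/10 g, given i.p. Mice housed singly; writhes counted for 15 min starting 5 min after injection. Activity is % change from vehicle controls. n = 6; mean ± SEM.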

[8] = system: Mus musculus; assay: Antiinflammatory activity against carrageenan-induced paw edema in Swiss albino mouse assessed as swelling thickness at 200 mg/kg, po after 270 mins; assay type: functional; summary of the method: as §3
[9] = system: Mus musculus; assay: Antiinflammatory activity against carrageenan-induced paw edema in Swiss albino mouse assessed as swelling thickness at 100 mg/kg, po after 270 mins; assay type: functional; summary of the method: as §3
[10] = system: Mus musculus; assay: Inhibition of carrageenan-induced paw edema in Swiss albino mouse at 50 mg/kg, po after 90 mins relative to control; assay type: functional; settings: 1.5 h
Summary of the method: (§5)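 Mice, n = 6 per group. Test agent given orally as a suspension in 0.5% sodium CMC in distilled water; controls received vehicle only. Afterwards, 0.5 mg/25 ll carrageenan in saline (154 mM NaCl) injected subplantar into the right hind paw, saline into the left. Right-minus-left footpad thickness measured by dial gauge caliper every 90 min for 6 h. Inhibition is relative to vehicle-control group means.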

[11] = system: Mus musculus; assay: Analgesic activity against p-benzoquinone-induced abdominal constriction in Swiss albino mouse assessed as number of writhings at 50 mg/kg, po; assay type: functional, Abdomen; summary of the method: as §4
[12] = system: Mus musculus; assay: Inhibition of carrageenan-induced paw edema in Swiss albino mouse at 25 mg/kg, po after 180 mins relative to control; assay type: functional; settings: 3 h; summary of the method: as §3
[13] = system: Mus musculus; assay: Antiinflammatory activity against carrageenan-induced paw edema in Swiss albino mouse assessed as swelling thickness at 50 mg/kg, po after 180 mins; assay type: functional; summary of the method: as §3
[14] = system: Mus musculus; assay: Inhibition of carrageenan-induced paw edema in Swiss albino mouse at 100 mg/kg, po after 90 mins relative to control; assay type: functional; settings: 1.5 h; summary of the method: as §3
[15] = system: Mus musculus; assay: Antiinflammatory activity against carrageenan-induced paw edema in Swiss albino mouse assessed as swelling thickness at 25 mg/kg, po after 180 mins; assay type: functional; summary of the method: as §3
[16] = system: Mus musculus; assay: Acute toxicity in Swiss albino mouse assessed as lethal effect at 25 mg/kg/day, po after 72 hrs; assay type: organism-based; set-up: route oral; settings: in vivo
Summary of the method: (§6)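 Oral single dose suspended in 0.5% carboxymethylcellulose, given after a 24 h fast; food and water returned 1 h after dosing. Vehicle-only controls. Mice observed at 1 h, then once daily for 72 h, for toxic signs and mortality.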

[17] = system: Mus musculus; assay: Antiinflammatory activity against carrageenan-induced paw edema in Swiss albino mouse assessed as swelling thickness at 100 mg/kg, po after 180 mins; assay type: functional; summary of the method: as §3
[18] = system: Mus musculus; assay: Inhibition of carrageenan-induced paw edema in Swiss albino mouse at 25 mg/kg, po after 270 mins relative to control; assay type: functional; settings: 4.5 h; summary of the method: as §3
[19] = system: Mus musculus; assay: Inhibition of carrageenan-induced paw edema in Swiss albino mouse at 100 mg/kg, po after 270 mins relative to control; assay type: functional; settings: 4.5 h; summary of the method: as §3
[20] = system: Mus musculus; assay: Antiinflammatory activity against carrageenan-induced paw edema in Swiss albino mouse assessed as swelling thickness at 50 mg/kg, po after 90 mins; assay type: functional; summary of the method: as §3
[21] = system: Mus musculus; assay: Antiinflammatory activity against carrageenan-induced paw edema in Swiss albino mouse assessed as swelling thickness at 25 mg/kg, po after 90 mins; assay type: functional; summary of the method: as §3
[22] = system: Mus musculus; assay: Gastric-ulcerogenic effect in Swiss albino mouse assessed as lesions at 100 mg/kg, po; assay type: functional, organism-based; set-up: dose 100 mg/kg; summary of the method: as §1
[23] = system: Mus musculus; assay: Acute toxicity in Swiss albino mouse assessed as lethal effect at 100 mg/kg/day, po after 72 hrs; assay type: organism-based; set-up: route oral; settings: in vivo; summary of the method: as §6
[24] = system: Mus musculus; assay: Acute toxicity in Swiss albino mouse assessed as lethal effect at 200 mg/kg/day, po after 72 hrs; assay type: organism-based; set-up: route oral; settings: in vivo; summary of the method: as §6
[25] = system: Mus musculus; assay: Antiinflammatory activity against carrageenan-induced paw edema in Swiss albino mouse assessed as swelling thickness at 200 mg/kg, po after 360 mins; assay type: functional; summary of the method: as §3
[26] = system: Mus musculus; assay: Antiinflammatory activity against carrageenan-induced paw edema in Swiss albino mouse assessed as swelling thickness at 100 mg/kg, po after 360 mins; assay type: functional; summary of the method: as §3
[27] = system: Mus musculus; assay: Antiinflammatory activity against carrageenan-induced paw edema in Swiss albino mouse assessed as swelling thickness at 25 mg/kg, po after 270 mins; assay type: functional; summary of the method: as §3
[28] = system: Mus musculus; assay: Inhibition of carrageenan-induced paw edema in Swiss albino mouse at 100 mg/kg, po after 360 mins relative to control; assay type: functional; settings: 6 h; summary of the method: as §3
[29] = system: Mus musculus; assay: Antiinflammatory activity against carrageenan-induced paw edema in Swiss albino mouse assessed as swelling thickness at 50 mg/kg, po after 360 mins; assay type: functional; summary of the method: as §3
[30] = system: Mus musculus; assay: Inhibition of p-benzoquinone-induced writhing in Swiss albino mouse at 50 mg/kg, po relative to control; assay type: functional; summary of the method: as §2
[31] = system: Mus musculus; assay: Antiinflammatory activity against carrageenan-induced paw edema in Swiss albino mouse assessed as swelling thickness at 25 mg/kg, po after 360 mins; assay type: functional; summary of the method: as §3
[32] = system: Mus musculus; assay: Antiinflammatory activity against carrageenan-induced paw edema in Swiss albino mouse assessed as swelling thickness at 200 mg/kg, po after 90 mins; assay type: functional; summary of the method: as §3
[33] = system: Mus musculus; assay: Acute toxicity in Swiss albino mouse assessed as lethal effect at 50 mg/kg/day, po after 72 hrs; assay type: organism-based; set-up: route oral; settings: in vivo; summary of the method: as §6
[34] = system: Mus musculus; assay: Inhibition of p-benzoquinone-induced writhing in Swiss albino mouse at 200 mg/kg, po relative to control; assay type: functional; summary of the method: as §2
[35] = system: Mus musculus; assay: Antiinflammatory activity against carrageenan-induced paw edema in Swiss albino mouse assessed as swelling thickness at 50 mg/kg, po after 270 mins; assay type: functional; summary of the method: as §3
[36] = system: Mus musculus; assay: Antiinflammatory activity against carrageenan-induced paw edema in Swiss albino mouse assessed as swelling thickness at 100 mg/kg, po after 90 mins; assay type: functional; summary of the method: as §3
[37] = system: Mus musculus; assay: Gastric-ulcerogenic effect in Swiss albino mouse assessed as lesions at 50 mg/kg, po; assay type: functional, organism-based; set-up: dose 50 mg/kg; summary of the method: as §1
[38] = system: Mus musculus; assay: Inhibition of carrageenan-induced paw edema in Swiss albino mouse at 50 mg/kg, po after 270 mins relative to control; assay type: functional; settings: 4.5 h; summary of the method: as §5
[39] = system: Mus musculus; assay: Antiinflammatory activity against carrageenan-induced paw edema in Swiss albino mouse assessed as swelling thickness at 200 mg/kg, po after 180 mins; assay type: functional; summary of the method: as §3
[40] = system: Mus musculus; assay: Inhibition of carrageenan-induced paw edema in Swiss albino mouse at 50 mg/kg, po after 360 mins relative to control; assay type: functional; settings: 6 h; summary of the method: as §5
[41] = system: Mus musculus; assay: Analgesic activity against p-benzoquinone-induced abdominal constriction in Swiss albino mouse assessed as number of writhings at 25 mg/kg, po; assay type: functional, Abdomen; summary of the method: as §4
[42] = system: Mus musculus; assay: Inhibition of carrageenan-induced paw edema in Swiss albino mouse at 100 mg/kg, po after 180 mins relative to control; assay type: functional; settings: 3 h; summary of the method: as §3
[43] = system: Mus musculus; assay: Analgesic activity against p-benzoquinone-induced abdominal constriction in Swiss albino mouse assessed as number of writhings at 200 mg/kg, po; assay type: functional, Abdomen; summary of the method: as §4

CCSc1nc(-c2ccccc2Cl)n[nH]1
Activity [1]: Active | inhibition in vivo at 25 mg/kg [2]: 5.6% | inhibition in vivo at 100 mg/kg [3]: 25.6% | inhibition in vivo at 50 mg/kg [4]: 27.9% | inhibition in vivo at 25 mg/kg [5]: 4.3% | inhibition in vivo at 25 mg/kg [6]: 7.3% | Activity [7]: 35.2 | Activity [8]: 67.9 10^-2mm | Activity [9]: 42.2 10^-2mm | inhibition in vivo at 50 mg/kg [10]: 15% | Activity [11]: 37.8 | inhibition in vivo at 25 mg/kg [12]: 7.7% | Activity [13]: 42.8 10^-2mm | inhibition in vivo at 100 mg/kg [14]: 25.9% | Activity [15]: 54.8 10^-2mm | Activity [16]: Non-toxic | Activity [17]: 37.8 10^-2mm | inhibition in vivo at 25 mg/kg [18]: 6.6% | inhibition in vivo at 100 mg/kg [19]: 28.2% | Activity [20]: 45.2 10^-2mm | Activity [21]: 49.3 10^-2mm | Activity [22]: Active | Activity [23]: Non-toxic | Activity [24]: Non-toxic | Activity [25]: 75.9 10^-2mm | Activity [26]: 47.5 10^-2mm | Activity [27]: 60.5 10^-2mm | inhibition in vivo at 100 mg/kg [28]: 30.9% | Activity [29]: 50.7 10^-2mm | inhibition in vivo at 50 mg/kg [30]: 26.4% | Activity [31]: 68.9 10^-2mm | Activity [32]: 55.8 10^-2mm | Activity [33]: Non-toxic | inhibition in vivo at 200 mg/kg [34]: 19.6% | Activity [35]: 46.8 10^-2mm | Activity [36]: 33.2 10^-2mm | Activity [37]: Active | inhibition in vivo at 50 mg/kg [38]: 27.8% | Activity [39]: 61.2 10^-2mm | inhibition in vivo at 50 mg/kg [40]: 29.6% | Activity [41]: 48.5 | inhibition in vivo at 100 mg/kg [42]: 26.6% | Activity [43]: 41.3
